Published values gathered from unrelated publications.
Protocols differ between the studies behind these lines.
PFF0160c E182D: Dihydroorotate dehydrogenase (quinone), mitochondrial (PFF0160c, Plasmodium falciparum, UniProt Q08210, E182D)
PFF0160c: Dihydroorotate dehydrogenase (quinone), mitochondrial (PFF0160c, Plasmodium falciparum, UniProt Q08210)

CCc1nc2nc(C)cc(Nc3ccc4c(c3)OCCO4)n2n1 — IC50 (PFF0160c E182D; enzyme activity; inhibitor; absorbance): > 10 µM
Cc1nc(Nc2ccc(C)c(Cl)c2)c2c(C)noc2n1 — IC50 (PFF0160c; enzyme activity; inhibitor; absorbance): 0.13 µM
Cc1c(Cc2ccc(F)c(F)c2)c[nH]c1C(=O)NC(C)c1nc[nH]n1 (stereo not shown) — IC50 (PFF0160c; enzyme activity; inhibitor; absorbance): > 100 µM
COc1cc(Nc2ncc(F)c(Nc3ccc4c(n3)NC(=O)C(C)(C)O4)n2)cc(OC)c1OC — IC50 (cGMP-specific 3',5'-cyclic phosphodiesterase (PDE5A, Homo sapiens, UniProt O76074); enzyme activity; inhibitor): 0.316 µM
O=S(=O)(O)c1nc2ccccc2[nH]1 — IC50 (racE (Bacillus subtilis, UniProt P94556, N75A); enzyme activity; inhibitor; absorbance): 890 µM
Cc1nc(NC2Cc3cc(F)c(F)cc3C2)c2c(C(F)(F)F)noc2n1 — IC50 (PFF0160c; enzyme activity; inhibitor; absorbance): 0.022 µM
Cc1c(C2(c3cccc(C(F)(F)F)c3)CC2)c[nH]c1C(=O)NC(C)c1nc[nH]n1 (stereo not shown) — IC50 (PFF0160c; enzyme activity; inhibitor; absorbance): 30 µM
Cc1nc(NC2CCc3cc(Br)ccc3C2)c2c(C)noc2n1 (stereo not shown) — IC50 (PFF0160c; enzyme activity; inhibitor; absorbance): 0.53 µM
Cc1c(Cc2ccc(C(F)(F)F)nc2)c[nH]c1C(=O)NC(C)c1nc[nH]n1 (stereo not shown) — IC50 (PFF0160c; enzyme activity; inhibitor; absorbance): > 100 µM
COc1ccc(C(=O)NCC(C)(C)c2nc(-c3ccc(Cl)c(O)c3)c(-c3ccncc3)[nH]2)cc1OCCN(C(C)C)C(C)C — IC50 (PFF0160c; enzyme activity; inhibitor; absorbance): > 10 µM
CC(CCc1ccccc1)NC(C)C(O)c1ccc(O)cc1 (stereo not shown) — IC50 (Kappa-type opioid receptor (OPRK1, Homo sapiens, UniProt P41145); ligand displacement; radioligand): 4.98 µM
COCC(C)n1c(SCC(=O)Nc2cc(C(F)(F)F)ccc2Cl)nc2ccccc2c1=O (stereo not shown) — IC50 (PFF0160c; enzyme activity; inhibitor; absorbance): 0.626 µM
CCOC(=O)c1[nH]cc(Cc2cccc3ncoc23)c1C — IC50 (PFF0160c; enzyme activity; inhibitor; absorbance): 0.1 µM
CN(C)S(=O)(=O)c1ccc(Sc2ccccc2)c(C(=O)N2CCCC(C(N)=O)C2)c1 (stereo not shown) — IC50 (PFF0160c; enzyme activity; inhibitor; absorbance): 3.67 µM
Cc1cc(C(C)NC(=O)c2[nH]cc(-c3n[nH]c4cc(C(F)(F)F)ccc34)c2C)no1 (stereo not shown) — IC50 (PFF0160c; enzyme activity; inhibitor; absorbance): > 100 µM
Cn1cc(-c2ccc(-n3ccc(OCc4ccc(Cl)cn4)cc3=O)cn2)cn1 — IC50 (PFF0160c E182D; enzyme activity; inhibitor; absorbance): 7.02 µM
Cc1nc(NC2CCc3cc(Cl)ccc3C2)c2c(C)noc2n1 (stereo not shown) — IC50 (PFF0160c; enzyme activity; inhibitor; absorbance): 0.12 µM
CCNC(=O)c1ccc(-n2nc(C)cc2-c2ccccc2)cc1 — IC50 (PFF0160c; enzyme activity; inhibitor; absorbance): 0.74 µM
CC(C)C[C@@H]1C(=O)N[C@H]([C@@H](C)O)C(=O)N[C@H](C)[C@@H](C)C(=O)O[C@@H](Cc2ccccc2)C(=O)N(C)[C@@H](C(C)C)C(=O)N2CCC[C@H]2C(=O)N(C)[C@H](Cc2ccccc2)C2=N[C@@H](CS2)C(=O)N[C@H](C)C2=N[C@@H](CS2)C(=O)N1C — IC50 (Vitamin K-dependent protein C (PROC, Homo sapiens, UniProt P04070); enzyme activity; inhibitor): 66.6 µM
